Yeast life ext: extends the lifespan of yeast | S. cerevisiae growth with nicotinamide, OD615; deaD strain in restrictive glucose medium | inhibition of the nicotinamide effect, % at 10 µM | 130,000 compounds, 0.68% hits;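 active means inhibition above a set limit, placed 3 SD over the median of all compounds, cut at about 26% in these data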;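 further: 0% = nicotinamide-treated wells and 100% = cells grown without nicotinamide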
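Test system: DeaD-strain S. cerevisiae / Buffer or medium: restrictive glucose medium / Also added: nicotinamide 1.5 mM / Doses: one concentration, 10 µM, DMSO 0.25% / Schedule: 48 h at 30 °C / Signal: OD615 measurement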
Yeast growth inh: yeast BB579 growth reduction in restrictive medium. S. cerevisiae BB579 growth, OD615, 48 h. inhibition, % at 10 µM. 140,000 compounds, 0.51% hits;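 active means inhibition above a set limit, 3 SD over the mean compound inhibition, cut at about 44% in these data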
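Assay system: S. cerevisiae DeaD strain BB579 yeast. Medium: CSMM-D restrictive synthetic medium containing dextrose (glucose). Times: 4 h cell preincubation, 48 h compound exposure, 30 °C humidified. Signal: OD615 turbidity measurement. Benchmarks: positive control amphotericin B 10 µg/mL.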
HCT116 PTEN-null: suppresses growth of cells with PTEN deletion | HCT116 PTEN-null viability, CellTiter-Glo, 60 h; hits give low values | viability, % at 10 µM | 140,000 compounds, 1.2% hits | AID 827;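 active means viability at or below a set limit, 4 SD under the median of all tested compounds, cut at about 3.7% in these data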;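 further: PTEN knockout HCT116 line with beta catenin targeted HCT116 as companion control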
sdo1 growth: compounds rescuing growth of sdo1-depleted yeast, bone marrow failure model | AID 817 | 140,000 compounds, 0.21% hits | S. cerevisiae sdo1-depleted JHY4D growth rescue, OD600 30 h; hits give high values; pdr5 snq2 efflux-pump mutant strain | z-score at 10 µM;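 active means z-score above 3 at both the 24 hr and the 30 hr optical density reads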;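 further: z-score against mean and SD of all compound wells on the same plate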
bCat KO growth: beta-catenin-lacking colon tumor cell growth suppression | viability, % at 10 µM | HCT116 beta-catenin knockout viability, CellTiter-Glo, 60 h; hits give low values | 140,000 compounds, 1.5% hits;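 active means viability at or under a set limit, the compound median less 4 SD, cut at about 6% in these data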;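 further: 0% = Hyamine 1622 control at 20 µM and 100% = untreated cell control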
Numbers without * were called inactive. A selection: hits, their analogues and other compounds. The true share with any hit is near 2.8%.

What do the screens show for `O=c1cccc2n1Cc1cc3ccccc3nc1-2`?
Yeast life ext: -4.8; Yeast growth inh: 46.0*; HCT116 PTEN-null: 84.0; sdo1 growth: -0.07; bCat KO growth: 87.0

Results for O=C(O)CC(=O)Nc1cc(Cl)ccc1O ?
Yeast life ext: -4.7; Yeast growth inh: -41.6; HCT116 PTEN-null: 104.8; sdo1 growth: -0.12; bCat KO growth: 88.6

How did C/C(=N\NC(=O)C(c1ccccc1)c1ccccc1)c1ccccn1 do in these assays?
Yeast life ext: 5.7; Yeast growth inh: -45.8; HCT116 PTEN-null: 5.1; sdo1 growth: -2.34; bCat KO growth: 4.3*

What do the screens show for `Oc1c(C=Nc2cccc3cccnc23)sc2ccccc12`?
Yeast life ext: -22.1; Yeast growth inh: -22.0; HCT116 PTEN-null: 3.8*; sdo1 growth: -1.36; bCat KO growth: 3.0*

How did Cn1c(=O)c2ncn(CC(=O)Nc3ccc(N4CCOCC4)cc3)c2n(C)c1=O do in these assays?
Yeast life ext: -2.3; Yeast growth inh: -0.2; HCT116 PTEN-null: 93.2; sdo1 growth: -1.12; bCat KO growth: 91.4

What do the screens show for `N#C/C(=C\c1ccc(OC(=O)c2ccc(Cl)s2)cc1)c1nc2ccccc2[nH]1`?
Yeast life ext: -0.4; Yeast growth inh: -56.0; HCT116 PTEN-null: 91.8; sdo1 growth: -0.66; bCat KO growth: 91.2

What do the screens show for `CC1CCN(S(=O)(=O)c2cccc(C(=O)O)c2)CC1`?
Yeast life ext: -4.8; Yeast growth inh: 1.9; HCT116 PTEN-null: 90.1; sdo1 growth: 0.41; bCat KO growth: 92.9

Results for Cc1nnc(SCC(=O)OC2CC(C)CCC2C(C)C)[nH]c1=O (stereo not drawn) ?
Yeast life ext: 3.4; Yeast growth inh: -1.4; HCT116 PTEN-null: 93.2; sdo1 growth: 0.96; bCat KO growth: 96.3

Results for Cc1[nH]c(=O)c(C(=O)/C=C/c2ccccc2F)c2c1CCCC2 ?
Yeast life ext: -0.9; Yeast growth inh: -32.2; HCT116 PTEN-null: 3.4*; sdo1 growth: -1.16; bCat KO growth: 3.9*

Results for CCOC(=O)CSC(=S)NC(=O)c1ccc(OC)cc1 ?
Yeast life ext: 39.8*; Yeast growth inh: -48.7; HCT116 PTEN-null: 100.2; sdo1 growth: 1.12; bCat KO growth: 93.7

How did COc1ccc(C2C(C#N)=C(N)N(c3ccccc3C#N)C3=C2C(=O)CCC3)cc1CN1CCCC1 (stereo not drawn) do in these assays?
Yeast life ext: 4.8; Yeast growth inh: -22.6; HCT116 PTEN-null: 95.3; sdo1 growth: 1.24; bCat KO growth: 88.8

How did CCCC[n+]1ccn(-c2nc3ccccc3nc2[N-]S(=O)(=O)c2ccccc2)c1 do in these assays?
Yeast life ext: 10.4; Yeast growth inh: -58.5; HCT116 PTEN-null: 116.0; sdo1 growth: 0.77; bCat KO growth: 102.8

Results for O=C(O)C(=O)/C(=C\c1cccc2ccccc12)c1ccc2ccccc2n1 ?
Yeast life ext: 30.0*; Yeast growth inh: -45.7; HCT116 PTEN-null: 62.3; sdo1 growth: -1.01; bCat KO growth: 68.3

What do the screens show for `CC1CCC(C(C)C)C(OC(=O)CSc2n[nH]c(=O)[nH]c2=O)C1` (stereo not drawn)?
Yeast life ext: 47.5*; Yeast growth inh: -46.9; HCT116 PTEN-null: 100.3; sdo1 growth: -0.72; bCat KO growth: 92.0

Results for COc1cccc2sc(Nc3nnc(-c4ccccc4Cl)o3)nc12 ?
Yeast life ext: -4.5; Yeast growth inh: -27.8; HCT116 PTEN-null: 12.3; sdo1 growth: -0.06; bCat KO growth: 10.1

What do the screens show for `Cn1c(=O)c2ncn(CC(=O)N/N=C/c3ccco3)c2n(C)c1=O`?
Yeast life ext: 1.2; Yeast growth inh: -21.1; HCT116 PTEN-null: 101.9; sdo1 growth: 0.45; bCat KO growth: 96.4

What do the screens show for `Cn1cc([N+](=O)[O-])c(C(=O)Nc2ccc(C(=O)N3CCCCC3)cc2)n1`?
Yeast life ext: -0.8; Yeast growth inh: 3.0; HCT116 PTEN-null: 3.5*; sdo1 growth: 0.7; bCat KO growth: 4.1*

Results for CCOC(=O)Cn1c(=NC(=O)c2sc3ccccc3c2Cl)sc2cc(S(N)(=O)=O)ccc21 ?
Yeast life ext: 3.6; Yeast growth inh: -52.8; HCT116 PTEN-null: 2.8*; sdo1 growth: 1.62; bCat KO growth: 25.9

Results for C=CCN(CC=C)c1cnn(-c2nc3ccccc3[nH]2)c(=O)c1Cl ?
Yeast life ext: 10.2; Yeast growth inh: -43.3; HCT116 PTEN-null: 87.1; sdo1 growth: -1.48; bCat KO growth: 94.2

How did CC(C)c1nnc(NC(=O)Cc2ccccc2[N+](=O)[O-])s1 do in these assays?
Yeast life ext: 0.4; Yeast growth inh: -20.2; HCT116 PTEN-null: 104.1; sdo1 growth: 0.36; bCat KO growth: 84.5

How did Clc1ccc2c(N/N=C/c3cccc(Br)c3)ccnc2c1 do in these assays?
Yeast life ext: -7.0; Yeast growth inh: -13.1; HCT116 PTEN-null: 1.7*; sdo1 growth: -2.24; bCat KO growth: 2.2*

How did CCCOC(=O)c1cccc(Nc2nc(-c3cccnc3)nc3ccccc23)c1 do in these assays?
Yeast life ext: -5.9; Yeast growth inh: -47.4; HCT116 PTEN-null: 3.6*; sdo1 growth: -1.39; bCat KO growth: 7.3

What do the screens show for `CC12C(=O)N(c3cccc4cccnc34)C(=O)C1C1C=CC2C1` (stereo not drawn)?
Yeast life ext: -7.8; Yeast growth inh: 45.7*; HCT116 PTEN-null: 95.3; sdo1 growth: 0.37; bCat KO growth: 92.1

What do the screens show for `CCCCOc1ccc2ccccc2c1C=O`?
Yeast life ext: -9.9; Yeast growth inh: 10.9; HCT116 PTEN-null: 78.5; sdo1 growth: -1.39; bCat KO growth: 83.4

What do the screens show for `Cc1ccc(CNC(=O)N[C@@H](Cc2ccccc2)C(=O)O)cc1`?
Yeast life ext: 3.5; Yeast growth inh: -71.2; HCT116 PTEN-null: 97.5; sdo1 growth: 0.22; bCat KO growth: 93.3

How did Cc1ccc(C(=O)C[n+]2cc(-c3ccc(C)cc3)n3c2CCCCC3)cc1 do in these assays?
Yeast life ext: -15.3; Yeast growth inh: 22.4; HCT116 PTEN-null: 4.7; sdo1 growth: 0.44; bCat KO growth: 3.5*

What do the screens show for `O=C(Nc1ccccc1-c1nnc(SCc2ccccc2Cl)o1)c1ccccc1`?
Yeast life ext: -6.3; Yeast growth inh: -15.6; HCT116 PTEN-null: 105.5; sdo1 growth: -0.38; bCat KO growth: 89.0

Results for O=C(NCc1cccnc1)c1ccc(S(=O)(=O)N2CCCCC2)cc1 ?
Yeast life ext: 115.5*; Yeast growth inh: -79.6; HCT116 PTEN-null: 104.5; sdo1 growth: 0.37; bCat KO growth: 102.5

What do the screens show for `Cc1cccc(N2CCN(C(=O)c3cn(C)c(=O)c4c3c3ccccc3n4C)CC2)c1C`?
Yeast life ext: -15.6; Yeast growth inh: 3.0; HCT116 PTEN-null: 23.2; sdo1 growth: -1.15; bCat KO growth: 34.4
